Screens from PubChem BioAssay.
Shown are actives, neighbours in structure and some others; about 2.4% of the full set was active somewhere.
ARNT TACC3 PPI: disruptors of ARNT/TACC3 protein interaction, primary screen, biochemical, AlphaScreen, single concentration; Transforming acidic coiled-coil-containing protein 3 (Homo sapiens), Q9Y6A5; AlphaScreen His-ARNT PAS-B/GST-TACC3 binding, luminescence; TACC3 fragment carries E629A point mutation; inhibition, % at 9.99 µM; actives 0.66% (n = 390,000);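 active means mean inhibition of replicates at least 50% and at least half of replicates each reaching 50%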
S100A4 inh HTS: inhibitors of S100A4-myosin IIA peptide binding, primary screen, biochemical, fluorescence polarization, TAMRA-MyoIIA peptide | Protein S100-A4 (Homo sapiens), P26447 | inhibition, % at 10.7 µM | actives 0.14% (n = 360,000);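 active means mean inhibition of at least 70% across replicates, with every replicate also reaching that level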
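Material: S100A4 monomer protein / Buffer or medium: 50 mM HEPES pH 7.2, 10 mM CaCl2, 100 mM KCl / Times: 5 min incubation before reading / Benchmarks: neutral control DMSO, positive control TFP / Reagent: labelled myosin peptide probe, 5 nM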
ERAP1 HTS inh: human ERAP1 aminopeptidase inhibitors, primary screen, biochemical, single point, plate reader; Endoplasmic reticulum aminopeptidase 1 (Homo sapiens), Q9NZ08; recombinant ERAP1, Leu-AMC fluorescence, 60 min; inhibition, % at 10.7 µM; actives 0.15% (n = 340,000); AID 652197, 2013;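 active means mean replicate inhibition of at least 30%, or all replicates individually reaching that 30% level; inactive means mean below 30% and not every replicate reaching it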
Target sequence (Q9NZ08 whole entry, looked up): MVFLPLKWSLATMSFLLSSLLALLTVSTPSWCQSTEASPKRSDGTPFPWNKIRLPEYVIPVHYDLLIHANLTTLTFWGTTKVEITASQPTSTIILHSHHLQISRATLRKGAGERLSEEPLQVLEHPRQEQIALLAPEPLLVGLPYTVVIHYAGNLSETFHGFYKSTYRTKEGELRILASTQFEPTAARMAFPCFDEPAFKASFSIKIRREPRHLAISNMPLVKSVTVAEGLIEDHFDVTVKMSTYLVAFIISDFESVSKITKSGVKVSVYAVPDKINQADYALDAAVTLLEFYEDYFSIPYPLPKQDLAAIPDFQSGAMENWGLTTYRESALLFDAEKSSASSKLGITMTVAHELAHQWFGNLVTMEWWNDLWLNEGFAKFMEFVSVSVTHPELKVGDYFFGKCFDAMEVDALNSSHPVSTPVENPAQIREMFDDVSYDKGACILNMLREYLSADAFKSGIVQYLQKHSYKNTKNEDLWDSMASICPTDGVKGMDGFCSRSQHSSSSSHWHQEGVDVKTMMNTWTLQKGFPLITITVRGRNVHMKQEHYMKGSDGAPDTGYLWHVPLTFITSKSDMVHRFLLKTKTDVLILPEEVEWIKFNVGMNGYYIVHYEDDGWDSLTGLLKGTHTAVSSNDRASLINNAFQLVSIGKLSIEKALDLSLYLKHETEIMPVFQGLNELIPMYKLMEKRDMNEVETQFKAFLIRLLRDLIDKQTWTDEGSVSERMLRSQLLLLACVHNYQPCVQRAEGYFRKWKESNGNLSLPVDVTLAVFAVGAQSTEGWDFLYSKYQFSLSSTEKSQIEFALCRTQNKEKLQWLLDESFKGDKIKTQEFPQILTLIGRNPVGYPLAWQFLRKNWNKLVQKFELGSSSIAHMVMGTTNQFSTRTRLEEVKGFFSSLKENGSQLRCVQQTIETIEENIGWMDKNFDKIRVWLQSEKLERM
PGC1a acetyl inh: inhibitors of PGC1a acetylation signal, primary screen, cell-based, U2OS, AlphaScreen, inhibitor mode; AlphaScreen anti-acetyl-lysine; with virally co-expressed GCN5 acetyltransferase; inhibition, % at 15.6 µM; actives 0.17% (n = 350,000);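 active means every replicate shows inhibition of at least 40%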
CASP6 VEID inh: human caspase-6 inhibitors, primary screen, biochemical, VEID-R110 fluorescence, single point, set 2; P55212; purified caspase-6, Z-VEID-R110 cleavage fluorescence; inhibition, % at 12.5 µM; actives 0.53% (n = 350,000); AID 686996, 2013;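 active means mean inhibition across replicates at least about 35%, with every replicate also reaching that limit, limit read from the data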
Ecoli rRNA inh: reduced GFP signal of wild-type E. coli, primary screen, bacterial rRNA inhibitor project, GFP/RFP fluorescence, OD600, single point | E. coli WT GFP vs humanized-ribosome RFP mutants, 24 h; hits give low values; DMSO median 0, no signal -100 | GFP signal change (wild-type ribosome), % (test concentration not listed) | actives 1.6% (n = 350,000);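 active means significant combined selectivity score with lowered wild-type GFP, culture density cut under 30%, mutant RFP and density less affected; inactive means any of these conditions unmet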
Each line names hits and unclear results; the compound was inactive in the other large screens.

OCCNc1nc(Nc2ccccc2Oc2ccccc2)nc(N2CCCC2)n1	ARNT TACC3 PPI 23 (no result: PGC1a acetyl inh)
COC(=O)c1ccc(NC(=O)CSc2nn3c(=O)c(C)nnc3s2)cc1	ARNT TACC3 PPI 60.4 (no result: PGC1a acetyl inh)
COc1ccc(-c2cn(CC[C@@H]3CC[C@H](NS(=O)(=O)c4ccccc4C)[C@H](CO)O3)nn2)cc1	none
Cc1ccc2nc(NC(=O)C3CCN(S(=O)(=O)c4cccs4)CC3)sc2c1	none (no result: S100A4 inh HTS, ERAP1 HTS inh, CASP6 VEID inh, Ecoli rRNA inh)
COc1cccc(/C=N/NC(=O)c2cc(-c3cccn3C)n[nH]2)c1	Ecoli rRNA inh -24 (no result: PGC1a acetyl inh)
Cc1noc(C)c1NC(=O)N(C)C[C@@H]1Oc2ccc(NC(=O)Nc3ccc(C(F)(F)F)cc3)cc2C(=O)N([C@H](C)CO)C[C@H]1C	none
Cc1nc2sc(C(c3ccco3)N3CCN(c4cccc(Cl)c4)CC3)c(O)n2n1 (stereo unspecified)	Ecoli rRNA inh -39
CC1(C(=O)OCC(=O)Nc2nnc(-c3ccccc3)o2)CC1(Cl)Cl (stereo unspecified)	ARNT TACC3 PPI 49 (no result: PGC1a acetyl inh)
O=c1cc(N2CCN(c3ccc(F)cc3)CC2)[nH]c(=O)n1C1CCCCC1	none (no result: S100A4 inh HTS, ERAP1 HTS inh, CASP6 VEID inh, Ecoli rRNA inh)
C[C@@H]1CCCCO[C@H](CN(C)C(=O)C2CCCCC2)[C@H](C)CN([C@H](C)CO)C(=O)c2cc(NS(=O)(=O)c3cccs3)ccc2O1	none (no result: ARNT TACC3 PPI)
Cc1cc(/C=N/Nc2ccc([N+](=O)[O-])cn2)c(C)n1-c1ccc(C(=O)O)cc1	CASP6 VEID inh 42.8 (no result: ARNT TACC3 PPI, PGC1a acetyl inh)
O/N=C/c1ccc2cccc(OCc3ccccc3)c2n1	Ecoli rRNA inh -28.6
CN(C(=O)CSc1nc(N)cc(=O)[nH]1)C1CCCCC1	none (no result: ARNT TACC3 PPI)
C[C@H]1CN([C@@H](C)CO)C(=O)c2cc(NS(=O)(=O)c3ccc(Cl)cc3)ccc2O[C@H]1CN(C)S(=O)(=O)c1cccs1	none
CC(=NNC(=S)Nc1ccc(C)cc1)c1ccccn1	ARNT TACC3 PPI 61.8, CASP6 VEID inh 40.3
CN(C)c1ccc(/C=C/c2ccc3c4ccccc4ccc3[n+]2-c2ccccc2)cc1	S100A4 inh HTS 155.8, PGC1a acetyl inh 43.5, CASP6 VEID inh 38.5
O=C(/C=C/c1ccc([N+](=O)[O-])cc1)NC1CC2CCC1C2 (stereo unspecified)	Ecoli rRNA inh -28 (no result: PGC1a acetyl inh)
CO[C@@H]1CN(C)C(=O)c2cc(NS(=O)(=O)c3ccc(C)cc3)ccc2OC[C@@H](C)N(Cc2nccs2)C[C@@H]1C	none
O=C(O)CN1C(=O)/C(=C\c2ccccc2OCc2ccc(F)cc2)SC1=S	ERAP1 HTS inh 32.3, Ecoli rRNA inh -39.0
CCC(=O)NC(c1ccccc1)c1c(O)ccc2ccccc12 (stereo unspecified)	Ecoli rRNA inh -32.5
O=C(O)c1cnn2c1C(=O)N(Cc1cccs1)CC2	CASP6 VEID inh 63.7
N#Cc1ccccc1NC(=O)COC(=O)C1CCN(C(=O)c2ccc(Cl)cc2)CC1	none (no result: PGC1a acetyl inh)
O=C([C@@H]1[C@@H](CO)[C@@H]2Cn3c(cccc3=O)[C@H]1N2C(=O)c1ccccc1)N1CCCCC1	none (no result: PGC1a acetyl inh)
COc1ccc(NC(=O)N[C@@H]2CC[C@H](CCNC(=O)CCN3CCCCC3)O[C@@H]2CO)cc1	none
COc1ccc(CC(=O)OCC(=O)c2c(N)n(C)c(=O)n(C)c2=O)cc1OC	none
CCCNC(=O)N1[C@H](CO)[C@H](c2ccc(C3=CCCC3)cc2)[C@@H]1CNC(C)=O	none (no result: S100A4 inh HTS, ERAP1 HTS inh, CASP6 VEID inh)
CC1C/C(=C/c2cccn2C)C(=O)/C(=C/c2cccn2C)C1 (stereo unspecified)	none (no result: S100A4 inh HTS, ERAP1 HTS inh, CASP6 VEID inh, Ecoli rRNA inh)
Cc1ccc(S(=O)(=O)CC(=O)c2cc(C)c(O)c(C)c2)cc1	Ecoli rRNA inh -24.0 (no result: ARNT TACC3 PPI)
NS(=O)(=O)c1ccc(-c2ccc(/C=C3\NC(=S)NC3=O)o2)cc1	ARNT TACC3 PPI 58
Cc1nc2ccc(NC(=O)CCC3CCCC3)cc2s1	CASP6 VEID inh 81.1
C[C@H](O)C#Cc1cnc2c(c1)C(=O)N([C@H](C)CO)C[C@H](C)[C@H](CN(C)C(=O)CN1CCOCC1)O2	none
COc1ccccc1N1CCN(/N=C/C=C/c2ccccc2[N+](=O)[O-])CC1	Ecoli rRNA inh -16.8
Cc1nc2sc(C(c3ccco3)N3CCN(c4ccccc4)CC3)c(O)n2n1 (stereo unspecified)	none (no result: PGC1a acetyl inh)
